Source: ChEMBL document CHEMBL1949587 (Bioorg Med Chem, 2012)
Converted amounts (≈) assume the structure as drawn. The source made the active and inactive calls. The rule behind the calls is not given here.

Key:
HUVEC [1] = experiment: Antiangiogenic activity in HUVEC co-cultured with fibroblasts assessed as inhibition of capillary-like tube formation at 4 uM after 11 days by microscopic staining method relative to control; type: functional; details: Homo sapiens, 264 h
In short: (§1)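 Commercial co-culture kit of HUVEC and fibroblasts, given compound at final 4 or 20 μM and held at 37 °C, 5% CO₂ for 11 days. Tubes fixed with 70% ethanol and stained for CD31, then photographed under a microscope. Tube area quantified by image analysis and inhibition calculated against control taken as 100%.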

[2] = target: Insulin-like growth factor 1 receptor (Homo sapiens, UniProt P08069); experiment: Inhibition of IGF1R
Calu-6 [3] = experiment: Antitumor activity against human Calu6 cells xenografted in BALB/c mouse assessed as tumor growth inhibition at 150 mg/kg, po qd for 11 days in presence of sunitinib; type: functional, organism-based; parameters: dose 150 mg/kg
In short: (§2)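 Female Balb/c nude mice carried s.c. flank Calu-6 xenografts, 5.0×10⁶ cells in Hanks' solution. At 200 mm³, mice were randomized into 4 groups (n = 5): vehicle, 150 mg/kg, sunitinib 80 mg/kg, or both. Each group dosed orally once daily for 11 days. Volume = 1/2 × long × short². Inhibition from volume change against control.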

Focal adhesion kinase 1 = Focal adhesion kinase 1 (Homo sapiens, UniProt Q05397); experiment: Inhibition of FAK
[4] = Tmax in nude mouse at 30 mg/kg, po by LC-MS/MS analysis; type: ADME, organism-based; parameters: dose 30 mg/kg, route oral; details: in vivo
In short: (§3)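 Female nude mice given single oral dose in DMSO/Cremophor EL/1% Tween 80 (1:1:8 v/v/v) by stomach sonde. Blood taken at 30 min, 1, 2, 4, 7 and 24 h (n = 2/time point). Plasma precipitated with CH3CN/MeOH plus internal standard, filtered, measured by LC-MS/MS (LLOQ 20 ng/mL). Parameters by non-compartmental analysis; CL given as CL/F.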

QG-56 = experiment: Antiproliferative activity against human QG56 cells assessed as cell growth inhibition; type: cell-based
[5] = target: Leukocyte tyrosine kinase receptor (Homo sapiens, UniProt P29376); experiment: Inhibition of LTK
[6] = Oral bioavailability in nude mouse at 30 mg/kg by LC-MS/MS analysis; type: ADME, organism-based; details: in vivo; in short: as §3
HT-29 = experiment: Antiproliferative activity against human HT-29 cells assessed as cell growth inhibition; type: cell-based
[7] = Antiproliferative activity against human 10C9 cells assessed as cell growth inhibition; type: cell-based
[8] = Apparent oral clearance in nude mouse at 30 mg/kg, po by LC-MS/MS analysis; type: ADME, organism-based; parameters: dose 30 mg/kg, route oral; details: in vivo; in short: as §3
DLD-1 = experiment: Antiproliferative activity against human DLD1 cells assessed as cell growth inhibition; type: cell-based
[9] = Antiproliferative activity against human Huh1 cells assessed as cell growth inhibition; type: cell-based; details: HuH-1
[10] = target: Hepatocyte growth factor receptor (Homo sapiens, UniProt P08581); experiment: Inhibition of MET
[11] = Antiproliferative activity against human IGROV1/T8 cells assessed as cell growth inhibition; type: cell-based; details: IGROV-1
[12] = target: Tyrosine-protein kinase Yes (Homo sapiens, UniProt P07947); experiment: Inhibition of YES
[13] = Solubility of the compound in fasted state simulated intestinal fluid at 10 mM after 2 hrs by HPLC-UV analysis; type: physicochemical
In short: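 Triplicate samples made from 10 mM DMSO stocks. DMSO evaporated (1 h), residue dissolved in FaSSIF and shaken 2 h. Solutions filtered, filtrate analysed by UV or HPLC-UV against a four-point calibration curve from the stocks. Result in µg/mL.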

MKN-28 = experiment: Antiproliferative activity against human MKN28 cells assessed as cell growth inhibition; type: cell-based
[14] = target: Tyrosine-protein kinase receptor UFO (Homo sapiens, UniProt P30530); experiment: Inhibition of AXL
T47D = experiment: Antiproliferative activity against human T47D cells assessed as cell growth inhibition; type: cell-based
[15] = target: Epithelial discoidin domain-containing receptor 1 (Homo sapiens, UniProt Q08345); experiment: Inhibition of DDR1
HUVEC [16] = experiment: Antiangiogenic activity in HUVEC assessed as inhibition of VEGF-induced cell proliferation after 4 days; type: functional, cell-based; details: Homo sapiens, 96 h
In short: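 HUVECs maintained in RPMI1640 with 10% FCS, 50 μg/mL heparin and ECGS, then seeded at 3000 cells/well in RPMI1640 with 5% FCS and 20 ng/mL VEGF, with compound at serially diluted concentrations. Incubated at 37 °C, 5% CO₂. Read-out is Cell Counting Kit-8, absorbance at 450 nm. Inhibition = (1−T/C)×100 against untreated control.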

NCI-H441 = experiment: Antiproliferative activity against human NCI-H441 cells assessed as cell growth inhibition; type: cell-based
[17] = Antiproliferative activity against human JOK1 cells assessed as cell growth inhibition; type: cell-based
NCI-H460 = experiment: Antiproliferative activity against human NCI-H460 cells assessed as cell growth inhibition; type: cell-based
[18] = target: Fibroblast growth factor receptor 2 (Homo sapiens, UniProt P21802); experiment: Inhibition of FGFR2
[19] = Antiproliferative activity against human KG1a cells assessed as cell growth inhibition; type: cell-based; details: KG-1a
CAPAN-1 = experiment: Antiproliferative activity against human Capan1 cells assessed as cell growth inhibition; type: cell-based
HCT-116 = experiment: Antiproliferative activity against human HCT116 cells; type: cell-based
[20] = Antiproliferative activity against human COLO320DM cells assessed as cell growth inhibition; type: cell-based; details: COLO 320DM
HUVEC [21] = experiment: Antiangiogenic activity in HUVEC co-cultured with fibroblasts assessed as inhibition of capillary-like tube formation at 20 uM after 11 days by microscopic staining method relative to control; type: functional; details: Homo sapiens, 264 h; in short: as §1
Calu-6 [22] = experiment: Antitumor activity against human Calu6 cells xenografted in BALB/c mouse assessed as tumor growth inhibition at 150 mg/kg, po qd for 11 days; type: functional, organism-based; parameters: dose 150 mg/kg; in short: as §2
BXPC-3 = experiment: Antiproliferative activity against human BxPC3 cells assessed as cell growth inhibition; type: cell-based
[23] = target: Tyrosine-protein kinase Lck (Homo sapiens, UniProt P06239); experiment: Inhibition of LCK
[24] = Oral bioavailability in nude mouse at 10 mg/kg by LC-MS/MS analysis; type: ADME, organism-based; details: in vivo; in short: as §3

Chain of Tyrosine-protein kinase Lck (P06239 whole entry): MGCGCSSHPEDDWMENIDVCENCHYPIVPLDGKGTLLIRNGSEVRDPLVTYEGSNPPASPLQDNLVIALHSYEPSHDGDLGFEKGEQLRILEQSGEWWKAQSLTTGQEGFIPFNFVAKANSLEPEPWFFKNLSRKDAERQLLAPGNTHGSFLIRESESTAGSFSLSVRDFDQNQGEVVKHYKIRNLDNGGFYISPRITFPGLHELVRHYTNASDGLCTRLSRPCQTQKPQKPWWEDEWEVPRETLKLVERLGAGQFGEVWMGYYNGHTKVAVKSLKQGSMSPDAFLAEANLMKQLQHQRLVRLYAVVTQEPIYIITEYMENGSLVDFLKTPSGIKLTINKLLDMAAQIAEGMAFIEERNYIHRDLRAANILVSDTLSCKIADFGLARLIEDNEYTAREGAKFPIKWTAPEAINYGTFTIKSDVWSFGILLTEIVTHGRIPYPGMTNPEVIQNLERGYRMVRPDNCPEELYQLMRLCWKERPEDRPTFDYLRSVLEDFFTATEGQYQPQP
Chain of Leukocyte tyrosine kinase receptor (P29376 whole entry): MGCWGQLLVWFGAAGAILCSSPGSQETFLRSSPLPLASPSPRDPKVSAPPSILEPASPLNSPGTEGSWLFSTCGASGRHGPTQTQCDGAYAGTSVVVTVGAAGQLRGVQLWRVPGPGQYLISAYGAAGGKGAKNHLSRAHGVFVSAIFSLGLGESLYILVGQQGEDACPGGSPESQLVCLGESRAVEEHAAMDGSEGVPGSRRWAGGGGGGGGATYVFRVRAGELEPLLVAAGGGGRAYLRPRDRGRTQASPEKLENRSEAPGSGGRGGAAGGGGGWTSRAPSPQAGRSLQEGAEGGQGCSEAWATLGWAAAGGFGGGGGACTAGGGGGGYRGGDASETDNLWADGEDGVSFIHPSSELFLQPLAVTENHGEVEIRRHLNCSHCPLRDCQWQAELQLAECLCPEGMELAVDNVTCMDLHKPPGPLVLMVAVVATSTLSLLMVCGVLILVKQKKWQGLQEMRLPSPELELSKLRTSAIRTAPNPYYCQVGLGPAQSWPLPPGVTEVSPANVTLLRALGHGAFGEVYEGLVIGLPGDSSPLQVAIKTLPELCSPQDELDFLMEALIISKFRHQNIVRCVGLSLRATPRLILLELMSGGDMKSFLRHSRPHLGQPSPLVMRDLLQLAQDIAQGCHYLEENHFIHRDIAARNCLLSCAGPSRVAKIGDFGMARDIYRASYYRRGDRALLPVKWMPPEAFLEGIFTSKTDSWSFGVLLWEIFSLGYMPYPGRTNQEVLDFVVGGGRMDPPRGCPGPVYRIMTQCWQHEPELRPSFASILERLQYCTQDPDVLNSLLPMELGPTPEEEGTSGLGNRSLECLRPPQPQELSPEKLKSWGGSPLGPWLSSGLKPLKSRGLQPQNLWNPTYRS
Chain of Fibroblast growth factor receptor 2 (P21802 whole entry): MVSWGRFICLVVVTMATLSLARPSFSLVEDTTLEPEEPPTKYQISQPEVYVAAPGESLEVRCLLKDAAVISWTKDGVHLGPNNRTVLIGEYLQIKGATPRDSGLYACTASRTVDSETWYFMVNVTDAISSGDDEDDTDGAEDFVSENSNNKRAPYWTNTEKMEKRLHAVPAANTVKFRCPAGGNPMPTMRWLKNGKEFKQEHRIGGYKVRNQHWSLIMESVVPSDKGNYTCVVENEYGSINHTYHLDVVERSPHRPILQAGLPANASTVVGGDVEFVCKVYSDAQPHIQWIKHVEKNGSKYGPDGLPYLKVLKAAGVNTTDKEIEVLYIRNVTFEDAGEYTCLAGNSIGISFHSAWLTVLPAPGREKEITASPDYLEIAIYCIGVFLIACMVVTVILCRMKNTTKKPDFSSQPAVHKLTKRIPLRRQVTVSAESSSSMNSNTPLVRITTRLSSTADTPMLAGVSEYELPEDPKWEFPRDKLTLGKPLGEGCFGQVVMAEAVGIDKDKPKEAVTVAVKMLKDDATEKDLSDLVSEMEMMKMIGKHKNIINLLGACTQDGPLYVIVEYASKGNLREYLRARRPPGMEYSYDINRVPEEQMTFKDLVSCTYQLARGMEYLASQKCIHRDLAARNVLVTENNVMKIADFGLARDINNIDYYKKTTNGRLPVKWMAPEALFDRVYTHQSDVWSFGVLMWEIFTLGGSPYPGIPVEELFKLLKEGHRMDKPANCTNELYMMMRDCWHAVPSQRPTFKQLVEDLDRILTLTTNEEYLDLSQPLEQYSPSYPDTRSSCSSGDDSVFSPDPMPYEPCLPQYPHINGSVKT
Chain of Tyrosine-protein kinase Yes (P07947 whole entry): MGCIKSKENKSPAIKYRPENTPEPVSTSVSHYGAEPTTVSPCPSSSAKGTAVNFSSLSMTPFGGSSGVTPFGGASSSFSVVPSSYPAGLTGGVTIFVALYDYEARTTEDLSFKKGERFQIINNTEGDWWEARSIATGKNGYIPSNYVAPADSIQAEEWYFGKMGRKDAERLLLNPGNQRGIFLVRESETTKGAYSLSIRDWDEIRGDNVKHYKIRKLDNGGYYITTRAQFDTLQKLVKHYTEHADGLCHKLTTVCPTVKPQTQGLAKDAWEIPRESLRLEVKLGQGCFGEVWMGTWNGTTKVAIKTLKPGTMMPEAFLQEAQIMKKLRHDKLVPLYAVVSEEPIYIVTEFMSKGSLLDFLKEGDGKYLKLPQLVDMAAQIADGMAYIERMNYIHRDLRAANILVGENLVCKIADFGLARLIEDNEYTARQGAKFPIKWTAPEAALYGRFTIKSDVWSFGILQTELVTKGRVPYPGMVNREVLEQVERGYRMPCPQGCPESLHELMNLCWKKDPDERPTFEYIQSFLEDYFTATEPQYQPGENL
Chain of Epithelial discoidin domain-containing receptor 1 (Q08345 whole entry, the tested form may be a part): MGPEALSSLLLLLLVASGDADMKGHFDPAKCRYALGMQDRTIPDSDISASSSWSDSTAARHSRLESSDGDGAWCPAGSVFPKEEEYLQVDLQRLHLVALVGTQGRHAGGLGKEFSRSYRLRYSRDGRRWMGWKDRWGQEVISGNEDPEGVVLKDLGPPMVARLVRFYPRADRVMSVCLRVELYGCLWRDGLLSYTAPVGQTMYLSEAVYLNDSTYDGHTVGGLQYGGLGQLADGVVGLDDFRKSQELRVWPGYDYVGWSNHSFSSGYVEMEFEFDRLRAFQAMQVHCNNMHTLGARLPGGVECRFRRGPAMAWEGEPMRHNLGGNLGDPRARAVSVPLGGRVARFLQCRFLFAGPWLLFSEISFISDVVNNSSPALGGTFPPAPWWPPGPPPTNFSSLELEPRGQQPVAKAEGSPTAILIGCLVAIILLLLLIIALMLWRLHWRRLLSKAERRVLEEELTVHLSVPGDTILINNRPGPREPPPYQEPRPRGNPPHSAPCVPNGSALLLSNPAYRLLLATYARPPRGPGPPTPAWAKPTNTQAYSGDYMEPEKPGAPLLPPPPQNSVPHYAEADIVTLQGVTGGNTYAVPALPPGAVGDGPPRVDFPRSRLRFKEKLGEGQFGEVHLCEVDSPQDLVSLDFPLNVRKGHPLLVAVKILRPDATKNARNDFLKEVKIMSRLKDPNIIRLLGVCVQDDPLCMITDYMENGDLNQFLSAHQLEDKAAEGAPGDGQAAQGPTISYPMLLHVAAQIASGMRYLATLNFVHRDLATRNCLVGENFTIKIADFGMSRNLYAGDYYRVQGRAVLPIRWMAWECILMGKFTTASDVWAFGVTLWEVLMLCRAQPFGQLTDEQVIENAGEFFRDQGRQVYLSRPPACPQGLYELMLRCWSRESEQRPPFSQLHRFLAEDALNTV
Chain of Tyrosine-protein kinase receptor UFO (P30530 whole entry): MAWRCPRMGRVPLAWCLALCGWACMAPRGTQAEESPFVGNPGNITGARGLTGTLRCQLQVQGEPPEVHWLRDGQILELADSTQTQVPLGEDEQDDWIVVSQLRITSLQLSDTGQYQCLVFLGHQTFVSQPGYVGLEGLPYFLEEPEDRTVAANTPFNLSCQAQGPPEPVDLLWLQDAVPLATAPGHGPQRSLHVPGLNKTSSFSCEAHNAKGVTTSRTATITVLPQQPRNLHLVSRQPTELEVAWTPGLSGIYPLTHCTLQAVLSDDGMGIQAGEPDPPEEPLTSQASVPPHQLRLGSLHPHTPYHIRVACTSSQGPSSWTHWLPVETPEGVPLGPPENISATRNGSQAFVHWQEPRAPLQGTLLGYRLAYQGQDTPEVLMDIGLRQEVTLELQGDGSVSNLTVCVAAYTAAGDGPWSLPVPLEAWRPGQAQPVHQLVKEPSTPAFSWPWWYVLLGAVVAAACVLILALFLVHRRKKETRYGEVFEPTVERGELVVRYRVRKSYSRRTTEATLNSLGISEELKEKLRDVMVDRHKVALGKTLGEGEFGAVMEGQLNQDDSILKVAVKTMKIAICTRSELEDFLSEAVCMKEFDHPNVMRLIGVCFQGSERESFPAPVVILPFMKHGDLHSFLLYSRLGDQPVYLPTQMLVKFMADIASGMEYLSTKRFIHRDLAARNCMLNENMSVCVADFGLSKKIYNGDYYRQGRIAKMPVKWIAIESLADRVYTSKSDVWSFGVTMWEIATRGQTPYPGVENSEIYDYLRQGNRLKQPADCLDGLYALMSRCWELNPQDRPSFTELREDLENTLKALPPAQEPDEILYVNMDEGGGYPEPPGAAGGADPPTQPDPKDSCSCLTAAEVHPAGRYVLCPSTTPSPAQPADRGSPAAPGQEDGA

IC50 [2] [µM]	IC50 (Focal adhesion kinase 1) [µM]	Tmax [4] [h]	IC50 [5] [µM]	IC50 (HT-29) [µM]	CL/F [8] [mL/min/kg]	IC50 (DLD-1) [µM]	IC50 [10] [µM]	IC50 [12] [µM]	solubility at 2 h, 10000 µM [13] [µg/mL]	IC50 (MKN-28) [µM]	IC50 [14] [µM]	IC50 (T47D) [µM]	IC50 [15] [µM]	Compound	inhibition at 4 µM (HUVEC [1]) [%]	IC50 (QG-56) [µM]	IC50 [7] [µM]	IC50 [9] [µM]	IC50 [11] [µM]	IC50 (HUVEC [16]) [µM]	further results
> 50	> 50	1	> 50	10	5.8	19	> 50	> 50	225 (≈ 622 µM)	15	> 50	4.5	> 50	COc1ccc(C(=O)NC[C@@H](O)CO)cc1/C=C/c1ccc(Cl)cc1	38	23	38	30	9.5	0.48	TGI (Calu-6 [3]): Active; bioavailability [6]: 100%; IC50 (NCI-H441): 25 µM; IC50 [17]: 31 µM; IC50 (NCI-H460): 15 µM; IC50 [18]: > 50 µM; IC50 [19]: 17 µM; IC50 (CAPAN-1): 47 µM; IC50 (HCT-116): 13 µM; IC50 [20]: 46 µM; inhibition at 20 µM (HUVEC [21]): 86%; TGI (Calu-6 [22]): Active; IC50 (BXPC-3): 27 µM; IC50 [23]: > 50 µM
> 50	> 50	1	> 50	16	5.6	28	> 50	> 50	263 (≈ 727 µM)	23	> 50	7.2	> 50	COc1ccc(C(=O)NC[C@H](O)CO)cc1/C=C/c1ccc(Cl)cc1	41	21	50	30	12	0.25	IC50 (NCI-H441): 34 µM; IC50 [17]: 38 µM; IC50 (NCI-H460): 24 µM; IC50 [18]: > 50 µM; IC50 [19]: 20 µM; IC50 (CAPAN-1): 67 µM; IC50 (HCT-116): 21 µM; IC50 [20]: 61 µM; inhibition at 20 µM (HUVEC [21]): 93%; IC50 (BXPC-3): 51 µM; bioavailability [24]: 90%; IC50 [23]: > 50 µM
